These results are taken from ChEMBL document CHEMBL3612030 (Eur J Med Chem, 2015).

Test [1] has as its target T1, Polyunsaturated fatty acid 5-lipoxygenase (Homo sapiens, UniProt P09917).
T1 sequence (P09917 whole entry): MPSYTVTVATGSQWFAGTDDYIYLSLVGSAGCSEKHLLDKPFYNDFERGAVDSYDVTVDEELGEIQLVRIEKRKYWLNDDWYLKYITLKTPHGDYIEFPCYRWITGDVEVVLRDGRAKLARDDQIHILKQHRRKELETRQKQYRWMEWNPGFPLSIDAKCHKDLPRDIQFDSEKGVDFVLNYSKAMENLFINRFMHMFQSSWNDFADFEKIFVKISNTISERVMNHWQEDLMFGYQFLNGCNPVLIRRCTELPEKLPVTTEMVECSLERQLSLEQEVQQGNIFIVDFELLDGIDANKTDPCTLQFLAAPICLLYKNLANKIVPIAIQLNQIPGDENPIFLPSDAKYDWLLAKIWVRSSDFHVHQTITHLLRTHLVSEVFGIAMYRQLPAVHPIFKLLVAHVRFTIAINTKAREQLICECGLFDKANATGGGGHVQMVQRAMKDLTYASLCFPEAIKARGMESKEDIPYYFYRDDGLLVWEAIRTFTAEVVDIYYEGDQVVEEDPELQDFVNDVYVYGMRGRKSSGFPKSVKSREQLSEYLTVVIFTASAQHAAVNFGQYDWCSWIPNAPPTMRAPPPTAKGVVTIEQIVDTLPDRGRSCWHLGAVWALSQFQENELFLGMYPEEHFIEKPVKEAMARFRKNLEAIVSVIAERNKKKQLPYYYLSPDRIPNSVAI
Description: Inhibition of human 5-LOX expressed in Escherichia coli Bl21 (DE3) assessed as reduction in LTB4 and 5-H(P)ETE) formation pre-incubated for 10 mins before arachidonic acid substrate addition by RP-HPLC method. In a few lines:
(§1)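 Human 5-LO expressed from pT3-5LO in E. coli BL21(DE3) and semi-purified on ATP-agarose. Diluted in PBS with 1 mM EDTA and 1 mM ATP, pre-incubated with compound 10 min at 4 °C, then warmed 30 s at 37 °C. Reaction started with 2 mM CaCl2 plus 20 µM arachidonic acid, run 10 min at 37 °C and stopped with ice-cold methanol. All-trans LTB4 isomers and 5-H(P)ETE measured by RP-HPLC. 3–4 independent experiments.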

Test [2] concerns the target T1, Polyunsaturated fatty acid 5-lipoxygenase. Kind of test: Inhibition of 5-LOX in human neutrophils assessed as reduction in LTB4 and 5-H(P)ETE) formation pre-incubated for 15 mins before A23187 and arachidonic acid substrate addition by RP-HPLC method. In a few lines:
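Freshly isolated neutrophils (1 × 10^7/mL) pre-incubated with compound for 15 min at 37 °C. LTB4, its all-trans isomers and 5-H(P)ETE extracted and quantified by HPLC; cysteinyl-LTs and LTB4 oxidation products not measured. Mean ± S.E.M. of 3–4 independent experiments.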

A further test concerns U-937. Description: Cytotoxicity against human U937 cells assessed as reduction in viability incubated for 24 hrs by MTT assay. It is filed as cell-based. The settings on record: U-937, 24 h. In a few lines: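 U937 cells grown in RPMI 1640 with 10% FBS, […] and penicillin/streptomycin at 37 °C under 5% CO2. Seeded at 1 × 10^6/mL and exposed to 3 concentrations for 24 h. MTT added at one-tenth culture volume for 4 h, then acidic isopropanol. Read at 570 nm minus 630-690 nm background. Untreated cells (RPMI + DMSO) = 100% viability. EC50 = concentration halving MTT reduction. 3–4 independent experiments, mean ± S.E.M.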
(Tetrazolium assays rely on reduction of a dye to a coloured formazan, in cell work by metabolically active cells.)

Test [3] deals with T2, Polyunsaturated fatty acid 5-lipoxygenase (Homo sapiens) (UniProt P09917).
T2 sequence (whole entry): T1 sequence (P09917 whole entry)
Kind of test: Inhibition of human 5-LOX expressed in HEK293 cells co-expressing FLAP assessed as reduction in LTB4 and 5-H(P)ETE) formation at 1 uM pre-incubated for 10 mins before arachidonic acid substrate addition by RP-HPLC method. It is filed as cell-based. In a few lines:
(§2)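 Stably transfected HEK 293 cells expressing 5-LO alone or 5-LO plus FLAP, 1 × 10^6 cells in 1 mL PBS with 0.1% glucose and 1 mM CaCl2. Pre-incubated with compound 10 min at 37 °C, then stimulated with 2.5 µM A23187 plus 2 µM arachidonic acid for 10 min at 37 °C. Stopped with methanol; all-trans LTB4 isomers and 5-H(P)ETE extracted and measured by HPLC.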

For test [4], the target named is T2, Polyunsaturated fatty acid 5-lipoxygenase (Homo sapiens). Kind of test: Inhibition of human 5-LOX expressed in HEK293 cells without FLAP expression assessed as reduction in LTB4 and 5-H(P)ETE) formation at 1 uM pre-incubated for 10 mins before arachidonic acid substrate addition by RP-HPLC method. It is filed as cell-based. The method, boiled down: as §2
The target is the same in test [5]. Kind of test: Inhibition of 5-LOX in human neutrophils assessed as remaining enzyme activity by measuring LTB4 and 5-H(P)ETE) formation at 10 uM pre-incubated for 15 mins before A23187 and arachidonic acid substrate addition by RP-HPLC method. In a few lines: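 Freshly isolated neutrophils (1 × 10^7/mL) pre-incubated with compound for 15 min at 37 °C. Stimulated with 2.5 µM A23187 plus 20 µM arachidonic acid for 10 min at 37 °C, then stopped with methanol. LTB4, its all-trans isomers and 5-H(P)ETE extracted and quantified by HPLC; cysteinyl-LTs and LTB4 oxidation products not measured. Mean ± S.E.M. of 3–4 independent experiments.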

Test [6] shares this target. Description: Inhibition of human 5-LOX expressed in Escherichia coli Bl21 (DE3) assessed as remaining enzyme activity by measuring LTB4 and 5-H(P)ETE) formation at 10 uM pre-incubated for 10 mins before arachidonic acid substrate addition by RP-HPLC method. In a few lines: as §1

SMILES strings stand for the structures. Activity calls are given as the source filed them. The calls are words filed in the database; no cut-off is given here.

The IC50 is the concentration that inhibits the measured activity by half. As to `C#CCCNC(=O)/C=C/c1ccc(OC(C)=O)c(OC(C)=O)c1`, the half-maximal inhibitory concentration (IC50) is greater than 10 µM in test [1] and 8.23 µM in test [2].

A word on the EC50: it is the concentration at which the effect is half-maximal. Turning to `O=C(O)/C=C/c1ccc(O)c(O)c1` [CAFFEIC ACID], the half-maximal effective concentration (EC50) with U-937 came to 9.9 µM.

Consider `CC(=O)Oc1ccc(/C=C/C(=O)OCCc2cn(CCCOC(=O)C3(C)CCc4c(C)c(OC(C)=O)c(C)c(C)c4O3)nn2)cc1OC(C)=O` (configuration not stated), for which the inhibition entry in test [3] and in test [4] was “Active” in each case. Further, the EC50 in the test with U-937 was 10.1 µM. Besides, the figures for the IC50 in test [1] and in test [2] were greater than 10 µM and 0.16 µM, respectively.

On to `CC(=O)Oc1ccc(/C=C/C(=O)O)cc1OC(C)=O`, for which the figures for the Activity in test [5] and in test [6] were 84.7% and 90.3%, respectively. The IC50 in test [1] and in test [2] was greater than 10 µM in each case.

For the compound `C#CCCCCCOC(=O)/C=C/c1ccc(OC(C)=O)c(OC(C)=O)c1`, the IC50 in test [1] was greater than 10 µM; in test [2], 0.47 µM.

In the case of `C#CCCOC(=O)/C=C/c1ccc(OC(C)=O)c(OC(C)=O)c1`, in the test with U-937, the EC50 stood at 9.8 µM. In addition, the values for the IC50 in test [1] and in test [2] were greater than 10 µM and 1.8 µM, respectively. The inhibition entry in test [4] was “Active”.

For `CC(=O)Oc1ccc(/C=C/C(=O)NCCc2cn(CCCO)nn2)cc1OC(C)=O`, the results for the Activity in test [5] and in test [6] were 104% and 53.6%, respectively. Further, the EC50 in the test on U-937 was 10.3 µM. Moreover, the IC50 in test [1] and in test [2] was greater than 10 µM each time.

`O=C(/C=C/c1ccc(F)c(F)c1)OCCc1cn(CCCO)nn1`: the Activity in test [5] turned out to be 101%; in test [6], 90.3%. Besides, in the test on U-937, the EC50 turned out to be 5.1 µM. The IC50 in test [1] and in test [2] was greater than 10 µM throughout.

In the case of `CC(=O)Oc1ccc(/C=C/C(=O)OCCCn2cc(CCO)nn2)cc1OC(C)=O`, the concentration for half-maximal inhibition (IC50) is 7.6 µM in test [1] and greater than 10 µM in test [2].

In the case of `CC(=O)Oc1ccc(/C=C/C(=O)OCCCN=[N+]=[N-])cc1OC(C)=O`, the 50% inhibitory concentration (IC50) in test [1] was greater than 10 µM; in test [2], 1.3 µM.

`C#CCCCCOC(=O)/C=C/c1ccc(OC(C)=O)c(OC(C)=O)c1`: the IC50 was greater than 10 µM in test [1] and 0.92 µM in test [2].

Turning to `CC(=O)Oc1ccc(/C=C/C(=O)OCCCn2cc(CCOC(=O)/C=C/c3ccc(OC(C)=O)c(OC(C)=O)c3)nn2)cc1OC(C)=O`, the inhibition entry in test [3] and in test [4] was “Active” throughout. Further, the EC50 in the test on U-937 turned out to be 9.6 µM. The IC50 in test [1] is greater than 10 µM; in test [2], 0.6 µM.

As for `C#CCCOC(=O)/C=C/c1ccc(F)c(F)c1`, the Activity in test [5] was 88.2%; in test [6] it was 52.6%. The IC50 in test [1] and in test [2] was greater than 10 µM each time.

Turning to `C#CCCCCCCCCOC(=O)/C=C/c1ccc(OC(C)=O)c(OC(C)=O)c1`, the 50% inhibitory concentration (IC50) in test [1] was greater than 10 µM; in test [2] it was 0.18 µM.

For `CC(=O)Oc1c(C)c(C)c2c(c1C)CCC(C)(C(=O)OCCCN=[N+]=[N-])O2` (configuration not stated), the results for the IC50 in test [1] and in test [2] were greater than 10 µM and 2.6 µM, respectively.

As for `CC(=O)Oc1ccc(/C=C/C(=O)OCCCCCCCCc2cn(CCCO)nn2)cc1OC(C)=O`, the EC50 in the test on U-937 was 10.2 µM. Further, the IC50 was 3.2 µM in test [1] and 0.2 µM in test [2].

Regarding `CC(=O)Oc1ccc(/C=C/C(=O)OCCCCc2cn(CCCO)nn2)cc1OC(C)=O`, the IC50 came out at 7.6 µM in test [1] and 6.1 µM in test [2].
